In experiment [1] the test system is PC-3M. The experiment is described as follows: Inhibition of human PC3M cell migration at 5 uM by wound-healing assay. The class given is functional, cell-based.
The test system of experiment [2] is PC-3M. The experiment is described as follows: Effect on cell viability of human PC3M cells at 5 uM by microscopy based assay. The class given is functional. In short, it runs like this:
(§1)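 Cells exposed during wound-healing assay, then stained with a live/dead kit. Live cells fluoresce green from esterase conversion of calcein AM to calcein; ethidium homodimer 1 enters membrane-damaged cells, giving red fluorescence on nucleic acid binding. Imaged by microscopy. Controls: DMSO (background), LY294002 7.5 µM, 0.1% saponin for 10 min (death).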

Experiment [3] relates to MDA-MB-231. The experiment is described as follows: Inhibition of human MDA-MB-231 cell migration at 5 uM by wound-healing assay. The class given is functional, cell-based.
Experiment [4] is described as follows: Antiproliferative activity against human PC3M cells after 40 hrs by MTT assay. The class given is functional, cell-based. Particulars: PC-3M. A general note: Tetrazolium dyes change colour on reduction, which living cells bring about.
Experiment [5] has as its system PC-3M. The experiment is described as follows: Effect on cell viability of human PC3M cells at 5 uM by flow cytometry. The class given is functional, cell-based. The essentials:
(§2)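 Cells harvested straight from wound-healing assays by trypsinisation, washed twice with PBS, stained with ViaCount Flex reagent and run on a Guava EasyCyte flow cytometer, with EasyFit analysis separating viable cells from dead cells and debris. DMSO background control, 70% methanol death control, LY294002 control.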
A general note: A flow cytometer gives signals particle by particle.

The subject of experiment [6] is MDA-MB-231. The experiment is described as follows: Effect on cell viability of human MDA-MB-231 cells at 5 uM by flow cytometry. The class given is functional, cell-based. In short, it runs like this: as §2
Experiment [7] has as its system MDA-MB-231. The experiment is described as follows: Effect on cell viability of human MDA-MB-231 cells at 5 uM by microscopy based assay. The class given is functional. In short, it runs like this: as §1
Experiment [8] concerns PC-3M. The experiment is described as follows: Inhibition of human PC3M cell migration by wound-healing assay. The class given is functional, cell-based.
For experiment [9], the system named is MDA-MB-231. The experiment is described as follows: Inhibition of human MDA-MB-231 cell migration by wound-healing assay. The class given is functional, cell-based.
Experiment [10] concerns PC-3M. The experiment is described as follows: Inhibition of human PC3M cell migration at 10 uM by wound-healing assay. The class given is functional, cell-based. The essentials: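 PC-3M scratch wound-healing migration assay with compound at 10 µM over 40 h. DMSO negative and LY294002 positive controls.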

Calls of active or inactive are those of the source. The rule behind the calls is not given here.

One may read the IC25 as the concentration at which the effect reaches the 25% level. Higher therefore signals a need for much substance. For orientation: IC50 means the concentration at which inhibition is half-maximal. A high value points to a need for much substance. In the case of `COc1cc(OC)c2c(c1)C(=O)C1=C(COC(C)=C1)C2=O` [DEHYDROHERBARIN], the outcome in the experiment on PC-3M [1] and with MDA-MB-231 [3] was Active. The result in the experiment on PC-3M [2], with PC-3M [5], in the experiment on MDA-MB-231 [6] and in the experiment with MDA-MB-231 [7] was inactive. The concentration for an effect of 25% (IC25) in experiment [4] came out at 2.2 µM. For the same compound, 3.5 µM corresponded to half-maximal inhibition in experiment [4] (IC50).

Turning to `COc1cc(OC)c2c(c1)C(=O)C1=C(C2=O)C(O)OC(C)=C1` (configuration not stated), the result with PC-3M [8] and with MDA-MB-231 [9] was inactive.

As for `COc1cc(OC)c2c(OC(C)=O)c3c(c(OC(C)=O)c2c1)C=C(C)OC3`, the result in the experiment with PC-3M [8] and with MDA-MB-231 [9] was inactive.

On to `COc1cc(OC)c2c(O)c3c(c(OC(C)=O)c2c1)C[C@](C)(O)OC3`, for which the outcome in the experiment on PC-3M [8] and with MDA-MB-231 [9] was inactive.

As to `COc1cc(OC)c2c(O)c3c(c(OC(C)=O)c2c1)C=C(C)OC3`, the outcome in the experiment with PC-3M [8] and with MDA-MB-231 [9] was inactive.

For the compound `COc1cc(OC)c2c(c1)C(=O)C1=C(CO[C@@](C)(O)C1)C2=O`, in the experiment with PC-3M [10], the result was Active.
